Source: ChEMBL document CHEMBL1140996, “Synthesis and in vitro antibacterial activity of new steroidal thiosemicarbazone derivatives” (2008)
Converted amounts (≈) assume the structure as drawn.

Test system: Escherichia coli
Assay: Antibacterial activity against Escherichia coli at 10 to 100 ug/mL after 18 hrs by halo zone test
Type: functional
Conditions: not given
Method in brief: (§1)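 Disk diffusion (halo zone). Strains subcultured in BHI, 18 h at 37 °C. Cells suspended in saline by McFarland to about 10^5 CFU/mL, mixed with antibiotic agar at 40 °C and plated. 6.0 mm paper disks loaded with DMSO-stock dilutions of 10, 20, 25, 50 and 100 per mL. Inhibition zone diameter (mm) read after 18 h at 36 °C. Amoxicillin (30) disk positive control, DMSO disk negative control.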

Row | SMILES | inhibition zone (IZ) [mm]
1 | CC(C)CCC[C@@H](C)[C@H]1CC[C@H]2[C@@H]3/C(=N/NC(=S)NC4CCCC4)C=C4C[C@@H](Cl)CC[C@]4(C)[C@H]3CC[C@]12C | 15.6
2 | CC(C)CCC[C@@H](C)[C@H]1CC[C@H]2[C@@H]3/C(=N/NC(=S)NC4CCCC4)C=C4CCCC[C@]4(C)[C@H]3CC[C@]12C | 9.4
3 | CC(=O)O[C@H]1CC[C@@]2(C)C(=C/C(=N\NC(=S)NC3CCCCCCC3)[C@H]3[C@@H]4CC[C@H]([C@H](C)CCCC(C)C)[C@@]4(C)CC[C@@H]32)C1 | 13.8
4 | CC(C)CCC[C@@H](C)[C@H]1CC[C@H]2[C@@H]3/C(=N/NC(=S)NC4CCCCC4)C=C4CCCC[C@]4(C)[C@H]3CC[C@]12C | 7.8
5 | CC1(C)S[C@@H]2[C@H](NC(=O)[C@H](N)c3ccc(O)cc3)C(=O)N2[C@H]1C(=O)O [AMOXICILLIN] | 20

Test system: Staphylococcus aureus
Assay: Antibacterial activity against Staphylococcus aureus after 18 hrs by macro dilution test
Type: functional
Conditions: not given
Method in brief: (§2)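 Macro-dilution broth test. Each tube received a 24 h old inoculum, standard inoculum about 10^5 CFU/mL. Incubated 18 h at 37 °C. MIC taken visually as the lowest concentration preventing visible growth. Amoxicillin positive control, DMSO negative control.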

Row | MIC [µg/mL] | SMILES
6 | 64 (≈ 114 µM) | CC(C)CCC[C@@H](C)[C@H]1CC[C@H]2[C@@H]3/C(=N/NC(=S)NC4CCCC4)C=C4C[C@@H](Cl)CC[C@]4(C)[C@H]3CC[C@]12C
7 | 128 (≈ 237 µM) | CC(C)CCC[C@@H](C)[C@H]1CC[C@H]2[C@@H]3/C(=N/NC(=S)NC4CCCCC4)C=C4CCCC[C@]4(C)[C@H]3CC[C@]12C

More lines, now with the values behind:

Row | SMILES | MIC [µg/mL]
8 | CC(C)CCC[C@@H](C)[C@H]1CC[C@H]2[C@@H]3/C(=N/NC(=S)NC4CCCC4)C=C4CCCC[C@]4(C)[C@H]3CC[C@]12C | 256 (≈ 487 µM)
9 | CC(=O)O[C@H]1CC[C@@]2(C)C(=C/C(=N\NC(=S)NC3CCCCCCC3)[C@H]3[C@@H]4CC[C@H]([C@H](C)CCCC(C)C)[C@@]4(C)CC[C@@H]32)C1 | 128 (≈ 204 µM)
10 | CC1(C)S[C@@H]2[C@H](NC(=O)[C@H](N)c3ccc(O)cc3)C(=O)N2[C@H]1C(=O)O [AMOXICILLIN] | 32 (≈ 87.6 µM)

Test system: Salmonella typhimurium
Assay: Antibacterial activity against Salmonella Typhimurium after 18 hrs by macro dilution test
Type: functional, Salmonella enterica subsp. enterica serovar Typhimurium
Conditions: Salmonella enterica
Method in brief: as §2

Row | MIC [µg/mL] | SMILES
11 | 128 (≈ 228 µM) | CC(C)CCC[C@@H](C)[C@H]1CC[C@H]2[C@@H]3/C(=N/NC(=S)NC4CCCC4)C=C4C[C@@H](Cl)CC[C@]4(C)[C@H]3CC[C@]12C
12 | 256 (≈ 474 µM) | CC(C)CCC[C@@H](C)[C@H]1CC[C@H]2[C@@H]3/C(=N/NC(=S)NC4CCCCC4)C=C4CCCC[C@]4(C)[C@H]3CC[C@]12C

The next lines start with the molecule.

Row | SMILES | MIC [µg/mL]
13 | CC(C)CCC[C@@H](C)[C@H]1CC[C@H]2[C@@H]3/C(=N/NC(=S)NC4CCCC4)C=C4CCCC[C@]4(C)[C@H]3CC[C@]12C | 128 (≈ 243 µM)
14 | CC(=O)O[C@H]1CC[C@@]2(C)C(=C/C(=N\NC(=S)NC3CCCCCCC3)[C@H]3[C@@H]4CC[C@H]([C@H](C)CCCC(C)C)[C@@]4(C)CC[C@@H]32)C1 | 128 (≈ 204 µM)
15 | CC1(C)S[C@@H]2[C@H](NC(=O)[C@H](N)c3ccc(O)cc3)C(=O)N2[C@H]1C(=O)O [AMOXICILLIN] | 32 (≈ 87.6 µM)

Test system: Streptococcus pyogenes
Assay: Antibacterial activity against Streptococcus pyogenes after 18 hrs by macro dilution test
Type: functional
Conditions: not given
Method in brief: as §2

Row | MIC [µg/mL] | SMILES
16 | 64 (≈ 114 µM) | CC(C)CCC[C@@H](C)[C@H]1CC[C@H]2[C@@H]3/C(=N/NC(=S)NC4CCCC4)C=C4C[C@@H](Cl)CC[C@]4(C)[C@H]3CC[C@]12C
17 | 256 (≈ 474 µM) | CC(C)CCC[C@@H](C)[C@H]1CC[C@H]2[C@@H]3/C(=N/NC(=S)NC4CCCCC4)C=C4CCCC[C@]4(C)[C@H]3CC[C@]12C

Further lines, the molecule ahead of its results:

Row | SMILES | MIC [µg/mL]
18 | CC(C)CCC[C@@H](C)[C@H]1CC[C@H]2[C@@H]3/C(=N/NC(=S)NC4CCCC4)C=C4CCCC[C@]4(C)[C@H]3CC[C@]12C | 128 (≈ 243 µM)
19 | CC(=O)O[C@H]1CC[C@@]2(C)C(=C/C(=N\NC(=S)NC3CCCCCCC3)[C@H]3[C@@H]4CC[C@H]([C@H](C)CCCC(C)C)[C@@]4(C)CC[C@@H]32)C1 | 64 (≈ 102 µM)
20 | CC1(C)S[C@@H]2[C@H](NC(=O)[C@H](N)c3ccc(O)cc3)C(=O)N2[C@H]1C(=O)O [AMOXICILLIN] | 32 (≈ 87.6 µM)

Test system: Salmonella typhimurium
Assay: Antibacterial activity against Salmonella Typhimurium at 10 to 100 ug/mL after 18 hrs by halo zone test
Type: functional, Salmonella enterica subsp. enterica serovar Typhimurium
Conditions: not given
Method in brief: as §1

Row | SMILES | inhibition zone (IZ) [mm]
21 | CC(C)CCC[C@@H](C)[C@H]1CC[C@H]2[C@@H]3/C(=N/NC(=S)NC4CCCC4)C=C4C[C@@H](Cl)CC[C@]4(C)[C@H]3CC[C@]12C | 12.5
22 | CC(C)CCC[C@@H](C)[C@H]1CC[C@H]2[C@@H]3/C(=N/NC(=S)NC4CCCC4)C=C4CCCC[C@]4(C)[C@H]3CC[C@]12C | 9.2
23 | CC(=O)O[C@H]1CC[C@@]2(C)C(=C/C(=N\NC(=S)NC3CCCCCCC3)[C@H]3[C@@H]4CC[C@H]([C@H](C)CCCC(C)C)[C@@]4(C)CC[C@@H]32)C1 | 13.6
24 | CC(C)CCC[C@@H](C)[C@H]1CC[C@H]2[C@@H]3/C(=N/NC(=S)NC4CCCCC4)C=C4CCCC[C@]4(C)[C@H]3CC[C@]12C | 10.4
25 | CC1(C)S[C@@H]2[C@H](NC(=O)[C@H](N)c3ccc(O)cc3)C(=O)N2[C@H]1C(=O)O [AMOXICILLIN] | 25.2

Test system: Streptococcus pyogenes
Assay: Antibacterial activity against Streptococcus pyogenes at 10 to 100 ug/mL after 18 hrs by halo zone test
Type: functional
Conditions: not given
Method in brief: as §1

Row | SMILES | inhibition zone (IZ) [mm]
26 | CC(C)CCC[C@@H](C)[C@H]1CC[C@H]2[C@@H]3/C(=N/NC(=S)NC4CCCC4)C=C4C[C@@H](Cl)CC[C@]4(C)[C@H]3CC[C@]12C | 13.4
27 | CC(C)CCC[C@@H](C)[C@H]1CC[C@H]2[C@@H]3/C(=N/NC(=S)NC4CCCC4)C=C4CCCC[C@]4(C)[C@H]3CC[C@]12C | 9.5
28 | CC(=O)O[C@H]1CC[C@@]2(C)C(=C/C(=N\NC(=S)NC3CCCCCCC3)[C@H]3[C@@H]4CC[C@H]([C@H](C)CCCC(C)C)[C@@]4(C)CC[C@@H]32)C1 | 11.4
29 | CC(C)CCC[C@@H](C)[C@H]1CC[C@H]2[C@@H]3/C(=N/NC(=S)NC4CCCCC4)C=C4CCCC[C@]4(C)[C@H]3CC[C@]12C | 9.2
30 | CC1(C)S[C@@H]2[C@H](NC(=O)[C@H](N)c3ccc(O)cc3)C(=O)N2[C@H]1C(=O)O [AMOXICILLIN] | 22.2

Test system: Escherichia coli
Assay: Antibacterial activity against Escherichia coli after 18 hrs by macro dilution test
Type: functional
Conditions: not given
Method in brief: as §2

Row | MIC [µg/mL] | SMILES
31 | 64 (≈ 114 µM) | CC(C)CCC[C@@H](C)[C@H]1CC[C@H]2[C@@H]3/C(=N/NC(=S)NC4CCCC4)C=C4C[C@@H](Cl)CC[C@]4(C)[C@H]3CC[C@]12C
32 | 128 (≈ 237 µM) | CC(C)CCC[C@@H](C)[C@H]1CC[C@H]2[C@@H]3/C(=N/NC(=S)NC4CCCCC4)C=C4CCCC[C@]4(C)[C@H]3CC[C@]12C

The remaining lines, values behind:

Row | SMILES | MIC [µg/mL]
33 | CC(C)CCC[C@@H](C)[C@H]1CC[C@H]2[C@@H]3/C(=N/NC(=S)NC4CCCC4)C=C4CCCC[C@]4(C)[C@H]3CC[C@]12C | 256 (≈ 487 µM)
34 | CC(=O)O[C@H]1CC[C@@]2(C)C(=C/C(=N\NC(=S)NC3CCCCCCC3)[C@H]3[C@@H]4CC[C@H]([C@H](C)CCCC(C)C)[C@@]4(C)CC[C@@H]32)C1 | 128 (≈ 204 µM)
35 | CC1(C)S[C@@H]2[C@H](NC(=O)[C@H](N)c3ccc(O)cc3)C(=O)N2[C@H]1C(=O)O [AMOXICILLIN] | 32 (≈ 87.6 µM)

Test system: Staphylococcus aureus
Assay: Antibacterial activity against Staphylococcus aureus at 10 to 100 ug/mL after 18 hrs by halo zone test
Type: functional
Conditions: not given
Method in brief: as §1

Row | SMILES | inhibition zone (IZ) [mm]
36 | CC(C)CCC[C@@H](C)[C@H]1CC[C@H]2[C@@H]3/C(=N/NC(=S)NC4CCCC4)C=C4C[C@@H](Cl)CC[C@]4(C)[C@H]3CC[C@]12C | 16.2
37 | CC(C)CCC[C@@H](C)[C@H]1CC[C@H]2[C@@H]3/C(=N/NC(=S)NC4CCCC4)C=C4CCCC[C@]4(C)[C@H]3CC[C@]12C | 10.4
38 | CC(=O)O[C@H]1CC[C@@]2(C)C(=C/C(=N\NC(=S)NC3CCCCCCC3)[C@H]3[C@@H]4CC[C@H]([C@H](C)CCCC(C)C)[C@@]4(C)CC[C@@H]32)C1 | 12.6
39 | CC(C)CCC[C@@H](C)[C@H]1CC[C@H]2[C@@H]3/C(=N/NC(=S)NC4CCCCC4)C=C4CCCC[C@]4(C)[C@H]3CC[C@]12C | 10.2
40 | CC1(C)S[C@@H]2[C@H](NC(=O)[C@H](N)c3ccc(O)cc3)C(=O)N2[C@H]1C(=O)O [AMOXICILLIN] | 21
